Source: PubChem
In the library only some 2.6% were active in any assay of this set; here they are far more common.
GSIS activator – GLuc luminescence reporter in INS-1E cells, primary screen for activators of glucose-dependent secretion of insulin | INS-1E GLuc reporter insulin secretion, 2-3 h | activation, % at 16.6 µM | 370,000 tested, 0.61% active | AID 743287, 2014;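 active = lowest replicate activation of at least 40%, so every replicate reaches that level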
DENV2 CPE – inhibitors of DENV2 cytopathic effect, primary screen, cell-based, plate reader, single concentration; DENV2-infected cells, cytopathic effect rescue; CPE inhibition, % at 9.99 µM; 350,000 tested, 1.7% active; AID 651640, 2012; in the data active = CPE inhibition above about 20%, passing the limit was not always enough; inconclusive = no clear call, values can overlap the other calls; tested in BHK-21 cells
E-selectin induc – E-selectin induction in HUVECs, primary screen, imaging, HUVEC, immunofluorescence imaging, single point | P16581 | normalized: neutral wells 0, TNF-alpha wells 100 | activation, % at 7.58 µM | 260,000 tested, 0.37% active | AID 686992, 2013;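 active = mean E-selectin-positive cell signal at least 10% of the positive control, reached in at least 60% of replicates, without over 20% cell loss; inconclusive = no rule given, readout overlaps actives, possibly toxicity-flagged; inactive = the rest, including those meeting only one limit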
Target sequence (P16581 whole entry, looked up): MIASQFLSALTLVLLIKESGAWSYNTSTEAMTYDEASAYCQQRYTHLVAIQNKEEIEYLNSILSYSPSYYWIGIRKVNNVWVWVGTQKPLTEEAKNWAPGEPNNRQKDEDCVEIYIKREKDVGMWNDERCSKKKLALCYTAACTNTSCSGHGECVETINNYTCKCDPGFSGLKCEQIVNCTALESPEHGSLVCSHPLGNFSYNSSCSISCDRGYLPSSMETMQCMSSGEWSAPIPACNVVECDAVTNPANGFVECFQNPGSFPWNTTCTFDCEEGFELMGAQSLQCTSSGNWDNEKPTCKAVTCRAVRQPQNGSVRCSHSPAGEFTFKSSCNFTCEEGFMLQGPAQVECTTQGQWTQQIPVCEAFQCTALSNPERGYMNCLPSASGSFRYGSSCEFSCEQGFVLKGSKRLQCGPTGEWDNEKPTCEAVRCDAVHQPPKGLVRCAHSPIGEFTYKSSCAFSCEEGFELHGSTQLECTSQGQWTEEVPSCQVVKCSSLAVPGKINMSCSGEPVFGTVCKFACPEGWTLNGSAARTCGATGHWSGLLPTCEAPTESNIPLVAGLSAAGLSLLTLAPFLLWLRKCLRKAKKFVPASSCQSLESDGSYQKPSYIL
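Assay system: HUVEC, human umbilical vein endothelial cells / Amount: 3,000 HUVEC/well / Controls: TNF-alpha positive control, DMSO neutral control / Compound dosing: single concentration / Medium: EGM-2 over gelatin coat / Evaluation: percent E-selectin-positive cells / Signal: immunofluorescence imaging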
ERAP1 HTS inh – human ERAP1 aminopeptidase inhibitors, primary screen, biochemical, single point, plate reader; recombinant ERAP1, Leu-AMC fluorescence, 60 min; inhibition, % at 10.7 µM; 340,000 tested, 0.15% active;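 active = mean replicate inhibition of at least 30%, or all replicates individually reaching that 30% level; inactive = mean below 30% and not every replicate reaching it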
miR-122 sensor – miR-122 Renilla sensor signal increase in Huh7, primary screen, miR-122 inhibitor project, cell-based, single point, plate reader | activation (reporter increase), % at 12.5 µM | Huh7 miR-122 Renilla luciferase sensor, 48 h; neutral wells = 0, positive control = 100 | AID 602342, 2012 | 340,000 tested, 0.3% active;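 active = mean replicate activation score at least 90 and every replicate individually at or above 90; inconclusive = only one of the two criteria met; inactive = neither criterion met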;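 also: higher luciferase means less miR-122 activity so hits act as miR-122 inhibitors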
F508del corr – F508del CFTR correction, initial screen, CFBE line, single point; CFBE cells, YFP halide quenching; stimulated with forskolin plus potentiator P3; % fluorescence drop versus neutral controls; 350,000 tested, 0.36% active; activity (quench increase), % at 7.58 µM;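 active = mean added fluorescence quench of at least 8% versus neutral control, with both replicates also reaching 8%; inconclusive = only one of the mean or replicate conditions met; inactive = mean below 8% and not both replicates reaching 8%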;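 also: cells transiently co-express mutant CFTR-F508del with the halide-sensitive YFP; corrector assay measuring rescue of mutant channel to the surface after 24 h compound exposure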
Hits are given with their value; 0 = inactive; ? = inconclusive; - = no result shown; ! = a repeat was not active.

SMILES | GSIS activator | DENV2 CPE | E-selectin induc | ERAP1 HTS inh | miR-122 sensor | F508del corr
CCC(=O)Nc1ccc2c(c1)OC[C@H](C)N(CCc1ccccc1)C[C@H](C)[C@H](OC)CN(C)C2=O | 0 | - | 0 | - | - | 0
CC(C)CC#Cc1ccc2c(c1)O[C@@H](CN(C)Cc1ccncc1)[C@@H](C)CN([C@H](C)CO)S2(=O)=O | 0 | 0 | 0 | 0 | 0 | 0
C[C@@H]1CN([C@H](C)CO)C(=O)c2cccc(NC(=O)c3ccc(-c4nccs4)cc3)c2O[C@@H]1CN(C)Cc1ccncc1 | 0 | 0 | 0 | 0 | 0 | 0
COC(=O)N1CCCCC1c1cc(C(=O)NCc2ccc(Cl)c(Cl)c2)no1 (stereo not drawn) | 73 | 0 | 0 | 0 | 0 | 0
O=[N+]([O-])c1ccc(/C=N/n2c(-c3ccccc3)n[nH]c2=S)cc1 | 43 | 0 | 0 | 0 | 0 | 0
C[C@H](CO)N1C[C@H](C)[C@@H](CN(C)C(=O)NC2CCCCC2)Oc2ccc(NS(C)(=O)=O)cc2C1=O | 0 | 29! | 0 | 0 | 0 | 0
C[C@@H]1CN([C@H](C)CO)C(=O)c2cc(NC(=O)C3CCCCC3)ccc2O[C@@H]1CN(C)S(C)(=O)=O | 0 | 24 | 0 | 0 | 0 | 0
CC(=O)N(C)C[C@H]1Oc2ncc(C#Cc3ccccc3F)cc2C(=O)N([C@H](C)CO)C[C@H]1C | 0 | 0 | 0 | 0 | 0 | 0
CCNc1cc2n(c(=O)n1)CCc1cc(OC)c(OC)cc1-2 | 0 | - | - | 0 | 0 | -
CCCNC(=O)[C@@]1(c2ccc([N+](=O)[O-])cc2)CC(=O)N(CC23CC4CC(CC(C4)C2)C3)[C@@H]1c1ccc(CO)cc1I | - | 0 | - | 0 | - | 0
COCC(=O)N1CC2(C1)CN(C(=O)c1ccccn1)[C@@H](CO)c1c2c2ccc(OC)cc2n1C | 0 | 0 | 0 | - | - | 0
C[C@@H]1CN([C@@H](C)CO)C(=O)c2cc(NC(=O)Nc3ccc(C(F)(F)F)cc3)ccc2O[C@@H](C)CCCCO[C@H]1CN(C)S(=O)(=O)c1cccs1 | 0 | 0 | 0 | 0 | 0 | 0
O=C(Nc1ccc(N2CCOCC2)cc1)c1ccncc1 | - | - | - | - | 0 | -
CCOC(=O)c1cnn(-c2nc(-c3ccccc3)cs2)c1C(F)(F)F | 0 | - | - | - | 0 | -
Cc1cc2[nH]c3c4ccccc4nc(C)c3c2cc1C | 271 | 0 | - | 0 | 0 | 0
CCC(=O)N1CCC2(CC1)CN(C(=O)c1ccccn1)[C@@H](CO)c1c2c2ccc(OC)cc2n1C | 0 | - | - | - | - | -
O=C1/C(=C/c2cccs2)SC(=S)N1c1ccccc1 | - | - | - | - | 0 | -
O=C1NC(Cc2ccccc2)c2nc3ccc(Cl)cc3c(=O)n2-c2ccccc21 (stereo not drawn) | 0 | 68.1 | 0 | 0 | - | 0
Cc1ccc(S(=O)(=O)N(C)C[C@H]2OCCCC[C@H](C)Oc3ccc(NC(=O)Nc4ccc5c(c4)OCO5)cc3C(=O)N([C@@H](C)CO)C[C@H]2C)cc1 | 0 | 0 | - | 0 | 0 | 0
Cc1ccc(CNC(=O)COC(=O)c2ccc(S(=O)(=O)N(C)C)cc2)cc1 | 0 | 0 | 0 | 0 | 0 | 8.1
C[C@@H]1CN([C@@H](C)CO)S(=O)(=O)c2ccc(-c3cncnc3)cc2O[C@H]1CN(C)C(=O)Cc1ccccc1 | 0 | 0 | 0 | 0 | 0 | 0
Cc1noc(C)c1S(=O)(=O)N(C)C[C@@H]1Oc2ccc(NC(=O)CCN3CCOCC3)cc2CC(=O)N([C@@H](C)CO)C[C@H]1C | 0 | 0 | 0 | 0 | - | 0
COc1ccc(CN(C)C[C@H]2OCCCC[C@@H](C)Oc3ccc(NC(=O)Nc4ccccc4)cc3C(=O)N([C@H](C)CO)C[C@H]2C)cc1 | 0 | 0 | 0 | - | 0 | 0
COC(=O)C1=CO[C@@H](O[C@@H]2O[C@H](CO)[C@@H](O)[C@H](O)[C@H]2O)C2C1CC(O)O[C@H]2C (stereo partly drawn) | 0 | 23 | 0 | - | - | 0
COc1ccc(S(=O)(=O)Nc2ccc3c(c2)C(=O)N([C@H](C)CO)C[C@@H](C)[C@@H](CN(C)S(=O)(=O)c2ccc(F)cc2)OCCCC[C@H](C)O3)cc1 | 0 | 0 | 0 | 0 | 0 | 0
SMILES | GSIS activator | DENV2 CPE | E-selectin induc | ERAP1 HTS inh | miR-122 sensor | F508del corr
COc1ccc2c3c(n(C)c2c1)[C@H](CO)N(S(=O)(=O)c1ccc(C)cc1)CC31CN(S(=O)(=O)c2ccc(C)cc2)C1 | 0 | 0 | 0 | - | - | 0
CN(C)CC(=O)N[C@H]1CC[C@H](CC(=O)NCc2ccc(Cl)cc2)O[C@@H]1CO | 0 | 0 | 0 | 0 | - | 0
Cc1noc(C)c1NC(=O)Nc1ccc2c(c1)C(=O)N([C@@H](C)CO)C[C@H](C)[C@@H](CN(C)C(=O)CCCN(C)C)OCCCC[C@@H](C)O2 | 0 | 86 | 0 | 0 | 0 | 0
[O-][n+]1cccc2ncc3cscc3c21 | 0 | - | 431 | 0 | 0 | 0
Cc1nc2ccccc2c2oc(C(=O)NCCN3CCN(C)CC3)cc12 | 0 | 22.3 | - | 0 | 0 | 0
COc1cccc(C(=O)Nc2sc3c(c2C#N)CCN(C(C)=O)C3)c1 | 0 | 0 | - | 0 | - | 14
C/C=C/c1ccc([C@@H]2[C@H](CO)N(C(=O)c3cnccn3)C23CN(C(=O)C2CCC2)C3)cc1 | 0 | 0 | 0 | 0 | - | 0
CS(=O)(=O)N1CCC2CC1c1cc(-c3ccccc3)ccc12 (stereo not drawn) | 0 | 0 | 0 | - | 0 | 0
CCCNC(=O)N(C)C[C@H]1Oc2cc(C#CC3CC3)ccc2S(=O)(=O)N([C@@H](C)CO)C[C@H]1C | 0 | 0 | 0 | 0 | 0 | 0
C[C@H]1CCCCO[C@H](CN(C)C(=O)Nc2ccc(F)cc2)[C@@H](C)CN([C@@H](C)CO)C(=O)c2cc(NC(=O)Nc3ccc(F)cc3)ccc2O1 | 0 | 46 | - | 0 | 0 | 0
CC[N+](C)(CC)CCC(c1ccccc1)C1CCCCC1 (stereo not drawn) | 0 | 0 | - | 109 | - | 0
C[C@@H]1CN([C@@H](C)CO)C(=O)Cc2cc(NC(=O)Nc3cccc4ccccc34)ccc2O[C@H]1CN(C)Cc1ccccc1 | 0 | 20 | 0 | 0 | 0 | 0
CCOc1ccc(/C=N/NC(=O)c2cc(-c3ccco3)nc3ccccc23)cc1 | 68.5 | - | - | - | - | -
COc1cccc(CN2[C@H](CO)[C@@H]3c4ccccc4N(C(=O)C4CC4)C[C@@H]32)c1 | 0 | 0 | 0 | 0 | 0 | 0
COc1cc(OC)c(-c2c3cc(O)c(=O)cc-3oc3cc(O)c(O)cc23)cc1OC | 0 | 0 | - | 0 | - | 21
Cc1ncc([N+](=O)[O-])n1CC(=O)Nc1ccc(F)c(F)c1 | 0 | 35 | 0 | 0 | - | 0
C[C@H]1CN([C@@H](C)CO)C(=O)c2cc(C#Cc3cccnc3)cnc2O[C@H]1CN(C)Cc1ccncc1 | 0 | 0 | 0 | - | 0 | 0
C[C@@H]1CN([C@@H](C)CO)C(=O)c2cccc(NC(=O)C3CCOCC3)c2O[C@@H]1CN(C)Cc1ccncc1 | 0 | 0 | 228 | 0 | 0 | 0
O=C(c1ccco1)N(Cc1ccc(Cl)cc1)C1CCS(=O)(=O)C1 (stereo not drawn) | 41.7 | 0 | - | 0 | 0 | 0
Cc1ccc(S(=O)(=O)C=CS(=O)(=O)c2ccc(C)cc2)cc1 | 87 | 0 | - | 0 | 0 | 0
Cc1noc(C)c1NC(=O)N(C)C[C@H]1Oc2ccc(NC(=O)NC3CCCCC3)cc2CC(=O)N([C@@H](C)CO)C[C@@H]1C | 0 | 0 | 0 | 0 | 0 | 0
